From ChEMBL document CHEMBL1147444, “Antagonists of human CCR5 receptor containing 4-(pyrazolyl)piperidine side chains. Part 1: Discovery and SAR study of 4-pyrazolylpiperidine side chains” (Bioorg Med Chem Lett, 2004)

How the values were obtained:
[1] = biological target: T1, C-C chemokine receptor type 5 (Homo sapiens, UniProt P51681); assay: Inhibition of human C-C chemokine receptor 5 by displacement of [125I]-labeled MIP-1alpha from CHO cell membranes
Target sequence in this assay (P51681 whole entry): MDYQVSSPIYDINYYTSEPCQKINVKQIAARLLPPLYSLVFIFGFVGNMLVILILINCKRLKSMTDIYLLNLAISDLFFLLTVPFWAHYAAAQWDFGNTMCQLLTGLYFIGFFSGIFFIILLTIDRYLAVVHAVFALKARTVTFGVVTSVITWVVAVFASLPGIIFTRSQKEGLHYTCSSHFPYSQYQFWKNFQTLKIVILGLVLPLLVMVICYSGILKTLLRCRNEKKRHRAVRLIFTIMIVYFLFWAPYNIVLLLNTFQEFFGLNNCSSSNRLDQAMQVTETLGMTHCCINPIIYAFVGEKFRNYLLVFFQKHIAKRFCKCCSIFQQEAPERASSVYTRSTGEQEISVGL

[2] = tested on: Human immunodeficiency virus 1; assay: Concentration required for anti viral activity against BAL-1 strain of HIV-1 was determined using peripheral blood mononuclear cells; format: functional
In short: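 Seven-day in vitro infectivity assay in peripheral blood mononuclear cells infected with the HIV-1 BAL-1 strain. Read-out is the IC95.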

[3] = tested on: Human immunodeficiency virus 1; assay: (§1) In vitro antiviral activity against HIV-1 infected HeLa cells; format: functional; settings: Human immunodeficiency virus 1, HeLa
In short: (§2)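 Cell-culture HIV-1 infectivity assay in HeLa cells. Read-out is the IC90, with the IC50 given for some entries.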

[4] = biological target: T1, C-C chemokine receptor type 5; assay: Inhibitory activity against human CC chemokine receptor 5
In short: (§3)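 Displacement of [125I]-labeled MIP-1α from human CCR5 on CHO cell membranes, described as a GP120-membrane-based assay. IC50 values are averages of triplicate measurements, with a standard compound run to check variability between assays. Single-point lines are percent inhibition at 2 μM.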
Target sequence in this assay (P51681 whole entry): as above

[5] = biological target: T1, C-C chemokine receptor type 5; assay: Inhibitory activity against human Chemokine receptor 5 at 2 uM concentration
In short: as §3
Target sequence in this assay (P51681 whole entry, looked up): as the sequence (P51681 whole entry) above

[6] = Oral bioavailability in rat; format: ADME, organism-based; settings: in vivo
[7] = tested on: Rattus norvegicus; assay: Area under curve in rat after p.o. administration; format: ADME, organism-based; settings: in vivo, po
[8] = Plasma clearance in rat; format: ADME, organism-based; settings: read-out: Clp
[9] = Hafl life rat; format: ADME, organism-based; settings: in vivo
[10] = tested on: HeLa; assay: as §1; format: functional, cell-based; settings: Homo sapiens
In short: as §2

[11] = tested on: HeLa; assay: In vitro antiviral activity against HIV-1 infected HeLa cells from GP120-membrane-based assay; format: functional; settings: Homo sapiens
In short: as §2

[12] = biological target: T1, C-C chemokine receptor type 5; assay: Inhibitory activity against human Chemokine receptor 5 when co-administered with compound 8f
In short: as §3
Target sequence in this assay (P51681 whole entry): as above

[13] = tested on: HeLa; assay: In vitro antiviral activity against HIV-1 infected HeLa cells when co-administered with compound 8f; format: functional; settings: Homo sapiens
In short: as §2

[14] = tested on: HeLa; assay: In vitro antiviral activity against HIV-1 infected HeLa cells when co-administered with compound 8g; format: functional; settings: Homo sapiens
In short: as §2

[15] = biological target: T1, C-C chemokine receptor type 5; assay: Inhibitory activity against human […] chemokine receptor 5 when co-administered with compound 8g
Target sequence in this assay (P51681 whole entry): as above

[16] = Hafl life in rat; format: ADME, organism-based; settings: in vivo
[17] = biological target: T1, C-C chemokine receptor type 5; assay: Inhibitory concentration to displace [125I]-MIP-1 alpha from CX3C chemokine receptor 5
In short: as §3
Target sequence in this assay (P51681 whole entry): as above

[18] = biological target: T1, C-C chemokine receptor type 5; assay: Inhibitory concentration to displace [125I]-MIP-1 alpha from human […] chemokine receptor 5 expressed in CHO cell; format: cell-based
In short: as §3
Target sequence in this assay (P51681 whole entry): as above

Row | Compound | IC90 [3] [nM] | IC50 [4] [nM] | also measured
1 | CCN(C(=O)OCc1ccccc1)C1CCN(CC[C@H](CN(C)S(=O)(=O)c2ccccc2)c2cccc(Cl)c2)CC1 | – | – | IC50 [1]: 2.4 nM; IC95 [2]: 13 nM
2 | CCCn1ncc(CCc2ccccc2)c1C1CCN(C[C@H]2CN([C@@H](C(=O)O)C3CCCCC3)C[C@@H]2c2ccccc2)CC1 | 11 | – | IC50 [1]: 0.6 nM
3 | CCn1cc(Cc2ccccc2)c(C2CCN(C[C@H]3CN([C@@H](C(=O)O)C4CCCCC4)C[C@@H]3c3ccccc3)CC2)n1 | > 300 | 20 | –
4 | CCc1cc(CCc2ccccc2)n(C2CCN(C[C@H]3CN([C@@H](C(=O)O)C4CCCCC4)C[C@@H]3c3ccccc3)CC2)n1 | – | – | inhibition [5]: 82%
5 | CCOC(=O)Cn1nc(Cc2ccccc2)cc1C1CCN(C[C@H]2CN([C@@H](C(=O)O)C3CCCCC3)C[C@@H]2c2ccccc2)CC1 | 11 | 9 | –
6 | Cc1cc(-c2ccccc2)nn1C1CCN(C[C@H]2CN([C@@H](C(=O)O)C3CCCCC3)C[C@@H]2c2ccccc2)CC1 | – | – | inhibition [5]: 79%
7 | O=C(O)[C@@H](C1CCCCC1)N1C[C@H](CN2CCC(c3n[nH]cc3C(F)(F)c3ccccc3)CC2)[C@@H](c2ccccc2)C1 | 300 | 2.1 | –
8 | O=C(O)[C@@H](C1CCCCC1)N1C[C@H](CN2CCC(CCCc3ccccc3)CC2)[C@@H](c2ccccc2)C1 | – | – | IC50 [1]: 0.2 nM; IC95 [2]: 93 nM
9 | CCn1ncc(CCc2ccccc2)c1C1CCN(C[C@H]2CN([C@@H](C(=O)O)C3CCCCC3)C[C@@H]2c2ccccc2)CC1 | 0.4 | 0.6 | bioavailability [6]: 2.6%; AUC N [7]: 0.01 uM hr dose-1; clearance [8]: 4.74 L/h/kg
10 | COc1ccc(-c2cc(C3CCN(C[C@H]4CN([C@@H](C(=O)O)C5CCCCC5)C[C@@H]4c4cccc(F)c4)CC3)[nH]n2)cc1 | > 300 | – | IC50 [1]: 12 nM
11 | CCn1ncc(C(C)(C)c2ccccc2)c1C1CCN(C[C@H]2CN([C@@H](C(=O)O)C3CCCCC3)C[C@@H]2c2ccccc2)CC1 | 300 | 6.9 | –
12 | CCn1nc(-c2ccccc2)cc1C1CCN(C[C@H]2CN([C@@H](C(=O)O)C3CCCCC3)C[C@@H]2c2ccccc2)CC1 | > 300 | 22 | bioavailability [6]: 21%; half-life [9]: 90 min; AUC N [7]: 1.7 uM hr dose-1; IC50 [10]: 100 nM; clearance [8]: 0.228 L/h/kg
13 | CCn1ncc(Cc2ccccc2)c1C1CCN(C[C@H]2CN([C@@H](C(=O)O)C3CCCCC3)C[C@@H]2c2ccccc2)CC1 | 3.7 | 3 | IC90 [11]: 10 nM
14 | CCn1nc(-c2ccc(CN)cc2)cc1C1CCN(C[C@H]2CN([C@@H](C(=O)O)C3CCCCC3)C[C@@H]2c2ccccc2)CC1 | – | 112 | –
15 | CCn1cc(CCc2ccccc2)c(C2CCN(C[C@H]3CN([C@@H](C(=O)O)C4CCCCC4)C[C@@H]3c3ccccc3)CC2)n1 | 300 | 2.3 | –
16 | N#Cc1ccc(-c2cc(C3CCN(C[C@H]4CN([C@@H](C(=O)O)C5CCCCC5)C[C@@H]4c4ccccc4)CC3)n[nH]2)cc1 | > 300 | – | IC50 [1]: 7.5 nM; IC50 [10]: 100 nM
17 | CCCCn1nc(Cc2ccccc2)cc1C1CCN(C[C@H]2CN([C@@H](C(=O)O)C3CCCCC3)C[C@@H]2c2ccccc2)CC1 | 11 | 3 | –
18 | CCn1ncc(C(=O)c2ccccc2)c1C1CCN(C[C@H]2CN([C@@H](C(=O)O)C3CCCCC3)C[C@@H]2c2ccccc2)CC1 | – | 23 | –
19 | CCn1nc(-c2ccc(C#N)cc2)cc1C1CCN(C[C@H]2CN([C@@H](C(=O)O)C3CCCCC3)C[C@@H]2c2ccccc2)CC1 | > 300 | 16 | IC50 [10]: 33 nM
20 | O=C(O)Cn1nc(Cc2ccccc2)cc1C1CCN(C[C@H]2CN([C@@H](C(=O)O)C3CCCCC3)C[C@@H]2c2ccccc2)CC1 | – | 33 | –
21 | CCCn1nc(Cc2ccccc2)cc1C1CCN(C[C@H]2CN([C@@H](C(=O)O)C3CCCCC3)C[C@@H]2c2ccccc2)CC1 | 1.2 | 4.6 | –
22 | CCn1nc(C2CCN(C[C@H]3CN([C@@H](C(=O)O)C4CCCCC4)C[C@@H]3c3ccccc3)CC2)cc1Cc1ccccc1 | > 300 | 76 | –
23 | CCn1ncc(C2(c3ccccc3)CC2)c1C1CCN(C[C@H]2CN([C@@H](C(=O)O)C3CCCCC3)C[C@@H]2c2ccccc2)CC1 | – | 11 | –

Row | Compound | IC90 [3] [nM] | IC50 [4] [nM] | also measured
24 | CCc1cc(Cc2ccccc2)n(C2CCN(C[C@H]3CN([C@@H](C(=O)O)C4CCCCC4)C[C@@H]3c3ccccc3)CC2)n1 | – | – | IC50 [12]: 78 nM; IC90 [13]: > 300 nM
25 | O=C(O)[C@@H](C1CCCCC1)N1C[C@H](CN2CCC(c3n[nH]cc3C3(c4ccccc4)CC3)CC2)[C@@H](c2ccccc2)C1 | > 300 | 4.4 | –
26 | Cn1ncc(CCc2ccccc2)c1C1CCN(C[C@H]2CN([C@@H](C(=O)O)C3CCCCC3)C[C@@H]2c2ccccc2)CC1 | 3.7 | – | IC50 [1]: 1 nM
27 | CCc1cc(CCc2ccccc2)nn1C1CCN(C[C@H]2CN([C@@H](C(=O)O)C3CCCCC3)C[C@@H]2c2ccccc2)CC1 | – | – | IC90 [14]: > 300 nM; IC50 [15]: 105 nM
28 | O=C(O)[C@@H](C1CCCCC1)N1C[C@H](CN2CCC(c3cc(-c4ccc(Cl)cc4)n[nH]3)CC2)[C@@H](c2cccc(F)c2)C1 | > 300 | – | IC50 [1]: 4 nM
29 | CCn1nc(Cc2ccccc2)cc1C1CCN(C[C@H]2CN([C@@H](C(=O)O)C3CCCCC3)C[C@@H]2c2ccccc2)CC1 | 0.4 | – | bioavailability [6]: 4.1%; half-life [16]: 49.2 min; IC50 [17]: 2.1 nM; IC50 [18]: 1.2 nM; AUC N [7]: 0.02 uM hr dose-1; clearance [8]: 3.84 L/h/kg
30 | O=C(O)[C@@H](C1CCCCC1)N1C[C@H](CN2CCC(c3[nH]ncc3Cc3ccccc3)CC2)[C@@H](c2ccccc2)C1 | 100 | 4.8 | –
31 | CCCn1cc(CCc2ccccc2)c(C2CCN(C[C@H]3CN([C@@H](C(=O)O)C4CCCCC4)C[C@@H]3c3ccccc3)CC2)n1 | – | – | IC50 [1]: 9 nM
32 | Cn1cc(CCc2ccccc2)c(C2CCN(C[C@H]3CN([C@@H](C(=O)O)C4CCCCC4)C[C@@H]3c3ccccc3)CC2)n1 | – | – | IC50 [1]: 23 nM
33 | O=C(O)[C@@H](C1CCCCC1)N1C[C@H](CN2CCC(c3cc(-c4ccc(Cl)cc4Cl)[nH]n3)CC2)[C@@H](c2cccc(F)c2)C1 | > 300 | – | IC50 [1]: 9 nM
34 | O=C(O)[C@@H](C1CCCCC1)N1C[C@H](CN2CCC(c3cc(-c4cccc5ccccc45)[nH]n3)CC2)[C@@H](c2ccccc2)C1 | > 300 | – | IC50 [1]: 7.5 nM
35 | O=C(O)[C@@H](C1CCCCC1)N1C[C@H](CN2CCC(c3n[nH]cc3CCc3ccccc3)CC2)[C@@H](c2ccccc2)C1 | 33 | 1.2 | –
36 | CCn1nc(CCc2ccccc2)cc1C1CCN(C[C@H]2CN([C@@H](C(=O)O)C3CCCCC3)C[C@@H]2c2cccc(F)c2)CC1 | 11 | – | bioavailability [6]: 3.2%; half-life [9]: 27 min; IC50 [1]: 2.2 nM; AUC N [7]: 0.01 uM hr dose-1; clearance [8]: 4.32 L/h/kg
37 | O=C(O)[C@@H](C1CCCCC1)N1C[C@H](CN2CCC(c3cc(Cc4ccccc4)nn3CC(F)(F)F)CC2)[C@@H](c2ccccc2)C1 | 33 | 4.8 | –
38 | O=C(O)[C@@H](C1CCCCC1)N1C[C@H](CN2CCC(c3oncc3Cc3ccccc3)CC2)[C@@H](c2ccccc2)C1 | 0.4 | 0.8 | bioavailability [6]: 5.9%; AUC N [7]: 0.03 uM hr dose-1; clearance [8]: 4.02 L/h/kg
39 | Cc1cc(-c2ccccc2)n(C2CCN(C[C@H]3CN([C@@H](C(=O)O)C4CCCCC4)C[C@@H]3c3ccccc3)CC2)n1 | – | – | inhibition [5]: 65%
40 | O=C(O)[C@@H](C1CCCCC1)N1C[C@H](CN2CCC(c3cc(Cc4ccccc4)n[nH]3)CC2)[C@@H](c2ccccc2)C1 | 0.4 | 2.2 | –
41 | Cn1nc(Cc2ccccc2)cc1C1CCN(C[C@H]2CN([C@@H](C(=O)O)C3CCCCC3)C[C@@H]2c2ccccc2)CC1 | 3.7 | 4.2 | –
42 | O=C(c1ccccc1)c1c[nH]nc1C1CCN(C[C@H]2CN([C@@H](C(=O)O)C3CCCCC3)C[C@@H]2c2ccccc2)CC1 | – | 41 | –
43 | CC(C)(c1ccccc1)c1cn[nH]c1C1CCN(C[C@H]2CN([C@@H](C(=O)O)C3CCCCC3)C[C@@H]2c2ccccc2)CC1 | – | 11.5 | –
44 | O=C(O)[C@@H](C1CCCCC1)N1C[C@H](CN2CCC(c3nocc3Cc3ccccc3)CC2)[C@@H](c2ccccc2)C1 | 3.7 | 1.2 | –
45 | CCn1nc(-c2cccc3ccccc23)cc1C1CCN(C[C@H]2CN([C@@H](C(=O)O)C3CCCCC3)C[C@@H]2c2cccc(F)c2)CC1 | – | – | IC50 [1]: 16 nM
